Only some compounds are listed: those with a hit (about 2.5% of all), similar ones and a draw of the others.
VIM-2 inhibitor: VIM-2 metallo-beta-lactamase inhibitors, primary screen, biochemical, epi-absorbance readout, Pseudomonas aeruginosa enzyme; AID 1527, 2009; inhibition, % at 5.6 µM; purified VIM-2, nitrocefin hydrolysis, epi-absorbance fluorescence; 290,000 tested, 0.89% active;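 active means inhibition above the mean of all tested compounds plus 3 SD, cutoff set per screening run, cut at about 7.5% in these data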;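 further: red hydrolysis product quenches plate fluorescence so inhibitors raise well fluorescence; 0% = enzyme with DMSO and 100% = DMSO without enzyme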
m5-HT2A agonist: mouse Htr2a agonists via beta-arrestin recruitment, primary screen, cell-based, luminescence | CHO-K1 mHTR2A beta-arrestin complementation; percent of 30 µM serotonin response | activation, % at 7.6 µM | 360,000 tested, 0.66% active;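 active means activation above a run cutoff, the mean activation of all tested compounds plus 3 SD, cut at about 14% in these data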;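 further: 0% = plate median of compound wells and 100% = 30 µM serotonin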
dFosB act-1: activators of delta FosB homodimer, primary screen, biochemical, fluorescence polarization, TAMRA-CDK5 oligo, single point. 340,000 tested, 0.99% active. activation, % at 25 µM. purified delta FosB; percent of positive-control signal above neutral wells;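 active means mean activation above about 17%, with every replicate also reaching it, limit read from the data, passing the limit was not always enough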
Target sequence (P13346 whole entry, looked up): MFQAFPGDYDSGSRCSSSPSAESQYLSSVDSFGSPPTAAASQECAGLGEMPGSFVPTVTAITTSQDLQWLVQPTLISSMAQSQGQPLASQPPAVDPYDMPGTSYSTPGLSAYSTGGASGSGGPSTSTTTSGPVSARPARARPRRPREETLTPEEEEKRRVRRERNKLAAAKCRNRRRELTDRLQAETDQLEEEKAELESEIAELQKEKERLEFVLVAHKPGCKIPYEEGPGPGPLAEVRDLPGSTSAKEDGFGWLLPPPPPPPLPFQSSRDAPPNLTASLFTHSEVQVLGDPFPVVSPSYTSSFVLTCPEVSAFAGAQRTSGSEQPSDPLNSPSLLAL
IMP-1 inhibitor: IMP-1 metallo-beta-lactamase inhibitors, primary screen, biochemical, epi-absorbance readout, Pseudomonas aeruginosa enzyme | metallo-beta-lactamase IMP-1 (Pseudomonas aeruginosa) | purified IMP-1, nitrocefin hydrolysis, epi-absorbance fluorescence | inhibition, % at 5.6 µM | 290,000 tested, 0.45% active;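 active means inhibition above the mean plus 3 SD of all compounds in the same screening run, cut at about 4.5% in these data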;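 further: 0% = IMP-1 with DMSO and 100% = DMSO wells lacking enzyme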
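Material – recombinant IMP-1 enzyme, purified · Amount – IMP-1 0.2 nM before substrate addition · Medium – HEPES buffer pH 7.1 with ZnSO4 and Brij 35 · Timing – 25 °C, 15 min preincubation, 25 min reaction · Measured by – plate fluorescence quenching by hydrolysis product, ex 480/em 530 nm · Read-out – percent enzyme inhibition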
dFosB act-2: activators of mouse delta FosB DNA binding, confirmation, biochemical, fluorescence polarization, TAMRA-CDK5 oligo, cherry-picked samples. AID 588690, 2011. 2,400 tested, under 10 active. shares compounds with dFosB act-1. activation, % at 24.9 µM. purified delta FosB; normalised: neutral wells 0, positive control 100;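 active means highest replicate activation at or above 34% and every replicate reaching that threshold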;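 further: higher polarization means more probe DNA bound by delta FosB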
The depositor's hits bear a star.

`COc1ccc2oc(C(=O)OCC(=O)Nc3cc(S(=O)(=O)N4CCOCC4)ccc3C)c(C)c2c1` gave m5-HT2A agonist 1, dFosB act-1 38* and dFosB act-2 3.
For O=C(NNC(=O)c1ccc(NC(=O)c2ccccc2)cc1)c1ccccc1 the results were VIM-2 inhibitor 0, m5-HT2A agonist 5, dFosB act-1 18*, IMP-1 inhibitor 0 and dFosB act-2 2.
COc1ccc(NS(=O)(=O)c2cccc(C(=O)OCC(=O)Nc3cc(C)on3)c2)cc1 was read as VIM-2 inhibitor 0, m5-HT2A agonist 6, dFosB act-1 20*, IMP-1 inhibitor 1 and dFosB act-2 -1.
Screening O=C(Nc1cccc(OC(F)(F)F)c1)c1cccc2c(-c3cccnc3)coc12 returned m5-HT2A agonist 3.
For Cc1ccc(C)c(NC(=O)CCC(=O)NNC(=O)COc2cc(C)ccc2C)c1 the results were VIM-2 inhibitor -4, m5-HT2A agonist 7, dFosB act-1 36*, IMP-1 inhibitor -4 and dFosB act-2 -2.
`COc1ccc(NC(=O)CNC(=O)Cc2cccc3ccccc23)c(OC)c1` gave m5-HT2A agonist -4 and dFosB act-1 -7.
`COCCN(C(=O)c1cc(S(=O)(=O)N2CCCCC2)ccc1Cl)c1c(N)n(CC(C)C)c(=O)[nH]c1=O` gave m5-HT2A agonist 4 and dFosB act-1 -9.
Screening CCOc1ccc(C(=O)/C=C/Nc2ccc(S(=O)(=O)N=C(N)N)cc2)cc1 returned VIM-2 inhibitor -1, m5-HT2A agonist 2, dFosB act-1 34*, IMP-1 inhibitor -2 and dFosB act-2 6.
For Cc1cc(C)cc(NC(=O)CSc2nnc(NC(=O)C3CC3)s2)c1 the results were VIM-2 inhibitor -3, m5-HT2A agonist 3, dFosB act-1 28*, IMP-1 inhibitor -2 and dFosB act-2 -2.
Cc1cc(C)c2sc(NC(=O)c3ccc(N4C(=O)CCC4=O)cc3)nc2c1 was read as VIM-2 inhibitor -3, m5-HT2A agonist 1, dFosB act-1 80*, IMP-1 inhibitor -3 and dFosB act-2 7.
Screening C=CCNC(=O)c1ccc(Cn2c(=S)[nH]c3cc4c(cc3c2=O)OCO4)cc1 returned VIM-2 inhibitor -4, m5-HT2A agonist 2, dFosB act-1 34*, IMP-1 inhibitor -5 and dFosB act-2 4.
COc1ccccc1/C=N\N=C(\N)c1ccccn1 was read as VIM-2 inhibitor -5, m5-HT2A agonist 0, dFosB act-1 2 and IMP-1 inhibitor -2.
For CCC(=O)NC(=S)Nc1ccc(NC(=O)c2cc3ccccc3o2)c(OC)c1 the results were VIM-2 inhibitor -3, m5-HT2A agonist 1, dFosB act-1 67*, IMP-1 inhibitor -1 and dFosB act-2 6.
For O=C(Nc1ccc(Cc2ccncc2)cc1)c1cccc([N+](=O)[O-])c1 the results were VIM-2 inhibitor -2, m5-HT2A agonist -7, dFosB act-1 5 and IMP-1 inhibitor -3.
`CCCCCCC(=O)Nc1ccc(C(=O)N/N=C/c2cccnc2)cc1` gave VIM-2 inhibitor -1, m5-HT2A agonist -5, dFosB act-1 9 and IMP-1 inhibitor -1.
`COC(=O)[C@]1(CC(C)C)N[C@H](c2ccc(-c3cccc(Cl)c3)cc2)[C@@H]2C(=O)N(C)C(=O)[C@@H]21` gave m5-HT2A agonist -1 and dFosB act-1 7.
For Cc1ccc(CNc2nc(C)nc3sc4c(c23)CCC4)cc1 the results were VIM-2 inhibitor -2, m5-HT2A agonist 8, dFosB act-1 -5 and IMP-1 inhibitor -2.
`CCc1ccc(NC(=O)Cn2cnc3c(=O)n(C)c(=O)n(C)c32)cc1` gave VIM-2 inhibitor -2, m5-HT2A agonist 1, dFosB act-1 -8 and IMP-1 inhibitor -2.
CCN(CC)CCCNC(=O)c1ccc2c(SCC(=O)O)c3c(nc2c1)CCC3 was read as VIM-2 inhibitor 2 and IMP-1 inhibitor -4.
Screening COc1ccc(-c2nnn(CC(=O)Nc3sc4c(c3C#N)CCCC4)n2)cc1 returned VIM-2 inhibitor 1, m5-HT2A agonist -3, dFosB act-1 26*, IMP-1 inhibitor -4 and dFosB act-2 1.
Screening O=S(=O)(NCc1ccc(F)cc1)c1ccc(-n2cccn2)cc1 returned VIM-2 inhibitor -1, m5-HT2A agonist 6, dFosB act-1 -1 and IMP-1 inhibitor -3.
`N#C/C(=C\c1cn(Cc2cccc(F)c2)c2ccccc12)C(=O)NCc1ccco1` gave VIM-2 inhibitor 0, m5-HT2A agonist -4, dFosB act-1 37*, IMP-1 inhibitor -2 and dFosB act-2 5.
`COc1cccc(NC(=O)Cn2nnc(C(=O)NCCc3ccccc3)c2N)c1` gave VIM-2 inhibitor -2, m5-HT2A agonist -4, dFosB act-1 37*, IMP-1 inhibitor -3 and dFosB act-2 3.
`O=C(NCCN1CCCC1)c1ccc(Cn2c(=S)[nH]c3cc4c(cc3c2=O)OCO4)cc1` gave VIM-2 inhibitor 1, m5-HT2A agonist -8, dFosB act-1 25*, IMP-1 inhibitor -1 and dFosB act-2 -2.
`CC(/C=N/n1c(-c2ccccn2)n[nH]c1=S)=C\c1ccccc1` gave VIM-2 inhibitor 2, m5-HT2A agonist 1 and IMP-1 inhibitor -4.
Screening COc1cc2ccccc2cc1C(=O)N(CCN(C)C)c1nc2ccc(C)cc2s1 returned VIM-2 inhibitor 0, m5-HT2A agonist -4, dFosB act-1 40*, IMP-1 inhibitor -1 and dFosB act-2 2.
O=C(Nc1ccc(Cl)cc1)N1CCN(c2ccc3nnc(-c4ccc(F)cc4)n3n2)CC1 was read as VIM-2 inhibitor 2, m5-HT2A agonist -2, dFosB act-1 14 and IMP-1 inhibitor -1.
`CC(=O)Oc1cccc(N2C(=O)c3ccc(C(=O)Nc4c[nH]c(=O)[nH]c4=O)cc3C2=O)c1` gave VIM-2 inhibitor -3, m5-HT2A agonist 1, dFosB act-1 20*, IMP-1 inhibitor -3 and dFosB act-2 1.
`Cc1ccc(S(=O)(=O)N2CCN(S(=O)(=O)c3c(C)n[nH]c3C)CC2)cc1C` gave m5-HT2A agonist 0, dFosB act-1 32* and dFosB act-2 -1.
`COc1ccc(-c2cc3nc4ccccc4n3c(N)c2C#N)cc1` gave VIM-2 inhibitor 0, m5-HT2A agonist 1, dFosB act-1 19*, IMP-1 inhibitor -3 and dFosB act-2 6.
For CNC(=O)COc1ncnc2sccc12 the results were VIM-2 inhibitor -2, m5-HT2A agonist -3, dFosB act-1 -3 and IMP-1 inhibitor -3.
For O=C(Nc1ccc(OC(F)(F)F)cc1)C1CCCN(S(=O)(=O)c2cnc[nH]2)C1 (stereo not drawn) the results were VIM-2 inhibitor 0, m5-HT2A agonist 7, dFosB act-1 -4 and IMP-1 inhibitor -1.
